The record followed here is ChEMBL document CHEMBL1153829, “Exploiting chemical libraries, structure, and genomics in the search for kinase inhibitors” (Science, 1998).

The subject of one experiment is Nucleic Acid. In words: Induction of condensation of DNA. Type of experiment: nucleic-acid assay.
Experiment [1] has as its system Saccharomyces cerevisiae. In words: Effect on YER037w gene expression in delta snq2, delta pdr5 and delta erg6 knock out yeast YRP1 bearing cdc28-4 mutant allele assessed as change in mRNA level at 25 µM after 2 hrs by high-density oligonucleotide array. Type of experiment: functional, organism-based. The conditions noted are these: […].
Experiment [2] deals with Saccharomyces cerevisiae. In words: Increase in YBR296c mRNA level in delta snq2, delta pdr5 and delta erg6 knock out yeast YRP1 at 25 µM after 2 hrs by high-density oligonucleotide array. Type of experiment: functional, organism-based. The settings on record: 25 M. The method in brief: (§1)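 Drug-sensitized S. cerevisiae cultures grown to late logarithmic phase, then exposed to 25 μM inhibitor for 2 h. Polyadenylated mRNA isolated, converted to biotin-labeled cRNA and hybridized to a set of four high-density arrays carrying more than 260,000 25-nucleotide oligomers. Transcripts scored as changed when they shifted more than twofold in triplicate hybridizations for each of two independent experiments.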

Experiment [3] relates to Saccharomyces cerevisiae. In words: Increase in CTT1 mRNA level in delta snq2, delta pdr5 and delta erg6 knock out yeast YRP1 at 25 µM after 2 hrs by high-density oligonucleotide array. Type of experiment: functional, organism-based. The settings on record: 25 M. In short, it runs like this:
as §1

The subject of experiment [4] is Saccharomyces cerevisiae. In words: Increase in PHO5 mRNA level in delta snq2, delta pdr5 and delta erg6 knock out yeast YRP1 at 25 µM after 2 hrs by high-density oligonucleotide array. Type of experiment: functional, organism-based. The settings on record: […]. The method in brief:
as §1

Experiment [5] deals with Saccharomyces cerevisiae. In words: Induction of PGM2 gene expression in delta snq2, delta pdr5 and delta erg6 knock out yeast YRP1 at 25 µM after 2 hrs by high-density oligonucleotide array. Type of experiment: functional, organism-based. The conditions noted are these: 25 M. The method in brief: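 Drug-sensitized yeast strain grown to late logarithmic phase, then exposed to 25 μM inhibitor for 2 h. Polyadenylated mRNA was isolated and converted to biotin-labeled cRNA, which was hybridized to a set of four arrays carrying over 260,000 25-nucleotide oligomers. Transcripts changing more than twofold were scored, from triplicate hybridizations in each of two independent experiments.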

In experiment [6] the test system is Saccharomyces cerevisiae. As to the kind of experiment: Effect on ZMS1 gene expression in delta snq2, delta pdr5 and delta erg6 knock out yeast YRP1 bearing cdc28-4 mutant allele assessed as change in mRNA level at 25 µM after 2 hrs by high-density oligonucleotide array. The conditions noted are these: 25 M. The experiment is classed as functional, organism-based.

Experiment [7] concerns Saccharomyces cerevisiae. As to the kind of experiment: Growth inhibition of delta snq2, delta pdr5 and delta erg6 knock out yeast YRP1 after 2 hrs. The experiment is classed as functional.
Experiment [8] can be described thus: Induction of microtubule […].

The source made the active and inactive calls. The rule behind the calls is not given here.

For orientation: GI50 means the concentration at which growth is held to half of that of the control. `CC(C)n1cnc2/c(=N/c3cccc(Cl)c3)nc(NCCO)[nH]c21`: the outcome in the experiment with Nucleic Acid, with Saccharomyces cerevisiae [1], in the experiment with Saccharomyces cerevisiae [2], with Saccharomyces cerevisiae [3], in the experiment on Saccharomyces cerevisiae [4] and in the experiment on Saccharomyces cerevisiae [5] was Active. Moreover, the outcome (with Saccharomyces cerevisiae [6]; in [8]) was Active. This compound displayed a GI50 in the experiment with Saccharomyces cerevisiae [7] of 30 µM.

`CN1CC[C@H](c2c(O)cc(O)c3c(=O)cc(-c4ccccc4Cl)oc23)[C@H](O)C1` [ALVOCIDIB]: the result in the experiment on Saccharomyces cerevisiae [1], in the experiment on Saccharomyces cerevisiae [2], in the experiment on Saccharomyces cerevisiae [3], in the experiment with Saccharomyces cerevisiae [4], in the experiment on Saccharomyces cerevisiae [5] and in the experiment with Saccharomyces cerevisiae [6] was Active.
